Experiments:
[1] = test system: Platelet; assay: Inhibition of collagen-induced platelet aggregation in rabbit platelet-rich plasma at 100 ug/mL after 3 mins by turbidimetric method; assay type: functional, Oryctolagus cuniculus; parameters: scale not given: the % may be the effect or the level left
Outline: (§1)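 Preincubated with test agent or 0.5% DMSO (final, control) at 37° for 3 min, then ADP (20 μM), arachidonic acid (100 μM), collagen (10 μg/ml) or PAF (2 ng/ml) added. Stirred at 1200 rpm, turbidimetric aggregometry. Percent aggregation as mean ± SEM.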

[2] = test system: Platelet; assay: Inhibition of ADP-induced platelet aggregation in rabbit platelet-rich plasma at 100 ug/mL after 3 mins by turbidimetric method; assay type: functional, Oryctolagus cuniculus; parameters: scale not given: the % may be the effect or the level left
Outline: (§2)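 Washed rabbit platelets from EDTA-anticoagulated platelet-rich plasma, 4.5 × 10^8/ml in Tyrode's solution with 0.35% BSA. Preincubated with test agent or 0.5% DMSO (final, control) at 37° for 3 min, then ADP (20 μM), arachidonic acid (100 μM), collagen (10 μg/ml) or PAF (2 ng/ml) added. Stirred at 1200 rpm, turbidimetric aggregometry. Percent aggregation as mean ± SEM.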

[3] = test system: Platelet; assay: Inhibition of arachidonic acid-induced platelet aggregation in rabbit platelet-rich plasma at 100 ug/mL after 3 mins by turbidimetric method; assay type: functional, Oryctolagus cuniculus; parameters: scale not given: the % may be the effect or the level left; outline: as §1
[4] = test system: Platelet; assay: Inhibition of platelet activity factor-induced platelet aggregation in rabbit platelet-rich plasma at 100 ug/mL after 3 mins by turbidimetric method; assay type: functional, Oryctolagus cuniculus; parameters: scale not given: the % may be the effect or the level left; outline: as §1
[5] = test system: Platelet; assay: Inhibition of collagen-induced platelet aggregation in rabbit platelet-rich plasma after 3 mins by turbidimetric method; assay type: functional; conditions: Oryctolagus cuniculus
[6] = test system: Platelet; assay: Inhibition of arachidonic acid-induced platelet aggregation in rabbit platelet-rich plasma at 50 ug/mL after 3 mins by turbidimetric method; assay type: functional, Oryctolagus cuniculus; parameters: scale not given: the % may be the effect or the level left
Outline: (§3)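 Washed rabbit platelets from EDTA-anticoagulated platelet-rich plasma, 4.5 × 10^8/ml in Tyrode's solution with 0.35% BSA. Preincubated with compound or 0.5% DMSO (final) at 37° for 3 min, stirred at 1200 rpm. Arachidonic acid (100 µM) or collagen (10 µg/ml) then added. Turbidimetric read-out on a Lumi-aggregometer gives % aggregation as mean ± SEM.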

[7] = test system: Platelet; assay: Inhibition of collagen-induced platelet aggregation in rabbit platelet-rich plasma at 50 ug/mL after 3 mins by turbidimetric method; assay type: functional, Oryctolagus cuniculus; parameters: scale not given: the % may be the effect or the level left; outline: as §3
[8] = test system: Platelet; assay: Inhibition of arachidonic acid-induced platelet aggregation in rabbit platelet-rich plasma at 25 ug/mL after 3 mins by turbidimetric method; assay type: functional, Oryctolagus cuniculus; parameters: scale not given: the % may be the effect or the level left; outline: as §2
[9] = test system: Platelet; assay: Inhibition of ADP-induced platelet aggregation in rabbit platelet-rich plasma at 50 ug/mL after 3 mins by turbidimetric method; assay type: functional, Oryctolagus cuniculus; parameters: scale not given: the % may be the effect or the level left; outline: as §2
[10] = test system: Platelet; assay: Inhibition of platelet activity factor-induced platelet aggregation in rabbit platelet-rich plasma at 50 ug/mL after 3 mins by turbidimetric method; assay type: functional, Oryctolagus cuniculus; parameters: scale not given: the % may be the effect or the level left; outline: as §2
[11] = test system: Aorta; assay: Inhibition of norepinephrine-induced Wistar rat thoracic aorta phasic contraction at 50 ug/mL after 15 mins; assay type: functional; parameters: scale not given: the % may be the effect or the level left
Outline: (§4)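 Thoracic aorta rings (~5 mm) from Wistar rats of either sex (250–300 g) held in Krebs solution at 37° under 95% O2/5% CO2. Equilibrated 90 min at 1 g tension, then preincubated 15 min with compound or 0.1% DMSO. Contraction by norepinephrine (3 µM), phasic and tonic components, expressed as % of control contraction, mean ± SE, n = 3.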

[12] = test system: Aorta; assay: Inhibition of norepinephrine-induced Wistar rat thoracic aorta tonic contraction at 50 ug/mL after 15 mins; assay type: functional; parameters: scale not given: the % may be the effect or the level left; outline: as §4
[13] = test system: Aorta; assay: Inhibition of norepinephrine-induced Wistar rat thoracic aorta phasic contraction at 10 ug/mL after 15 mins; assay type: functional; parameters: scale not given: the % may be the effect or the level left; outline: as §4
[14] = test system: Aorta; assay: Inhibition of norepinephrine-induced Wistar rat thoracic aorta phasic contraction at 100 ug/mL after 15 mins; assay type: functional
Outline: (§5)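 Wistar rat thoracic aorta rings, about 5 mm, in Krebs solution at 37° gassed with 95% O2/5% CO2, under 1 g tension, equilibrated 90 min. Preincubated 15 min with compound or 0.1% DMSO (control), then stimulated with high K+ (80 mM) plus Ca2+ (1.9 mM) or norepinephrine 3 μM (phasic and tonic phases). Expressed as % of control contraction, mean ± SE, n = 3.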

[15] = test system: Aorta; assay: Inhibition of K(+)/Ca(2+)-induced Wistar rat thoracic aorta contraction at 100 ug/mL after 15 mins; assay type: functional; outline: as §5
[16] = test system: Aorta; assay: Inhibition of norepinephrine-induced Wistar rat thoracic aorta phasic contraction at 20 ug/mL after 15 mins; assay type: functional; parameters: scale not given: the % may be the effect or the level left; outline: as §4
[17] = test system: Aorta; assay: Inhibition of norepinephrine-induced Wistar rat thoracic aorta tonic contraction at 20 ug/mL after 15 mins; assay type: functional; parameters: scale not given: the % may be the effect or the level left; outline: as §4
[18] = test system: Aorta; assay: Inhibition of norepinephrine-induced Wistar rat thoracic aorta tonic contraction at 10 ug/mL after 15 mins; assay type: functional; parameters: scale not given: the % may be the effect or the level left; outline: as §4
[19] = test system: Aorta; assay: Inhibition of norepinephrine-induced Wistar rat thoracic aorta tonic contraction at 100 ug/mL after 15 mins; assay type: functional; outline: as §5
[20] = test system: Platelet; assay: Inhibition of collagen-induced platelet aggregation in rabbit platelet-rich plasma at 25 ug/mL after 3 mins by turbidimetric method; assay type: functional, Oryctolagus cuniculus; parameters: scale not given: the % may be the effect or the level left; outline: as §2
[21] = test system: Platelet; assay: Inhibition of ADP-induced platelet aggregation in rabbit platelet-rich plasma at 25 ug/mL after 3 mins by turbidimetric method; assay type: functional, Oryctolagus cuniculus; parameters: scale not given: the % may be the effect or the level left; outline: as §2
[22] = test system: Platelet; assay: Inhibition of platelet activity factor-induced platelet aggregation in rabbit platelet-rich plasma at 25 ug/mL after 3 mins by turbidimetric method; assay type: functional, Oryctolagus cuniculus; parameters: scale not given: the % may be the effect or the level left; outline: as §2

| Structure (SMILES) | Activity [1] | Activity [2] | Activity [3] | Activity [4] | also measured |
| --- | --- | --- | --- | --- | --- |
| CC(=O)Oc1cc(OC(C)=O)c2c(=O)c(O[C@@H]3O[C@H](CO[C@@H]4O[C@@H](C)[C@H](OC(C)=O)[C@@H](OC(C)=O)[C@H]4OC(C)=O)[C@@H](OC(C)=O)[C@H](OC(C)=O)[C@H]3OC(C)=O)c(-c3ccc(OC(C)=O)c(OC(C)=O)c3)oc2c1 [RUTIN DECAACETATE] | 27.3% | 72.4% | 25.9% | 88.7% | – |
| COc1ccc2c(c1)c(CC(=O)O)c(C)n2C(=O)c1ccc(Cl)cc1 [INDOMETHACIN] | 72.3% | 69.5% | 0% | 89.4% | – |
| COc1cc(OC(C)=O)c2c(=O)c(OC(C)=O)c(-c3ccc(OC(C)=O)c(OC(C)=O)c3)oc2c1 [RHAMNETIN TETRAACETATE] | 0% | – | 2.6% | 0% | Activity [5]: Dose-dependent effect |
| Cc1cc(O)c2c(c1)C(=O)c1cc(O)cc(O)c1C2=O [EMODIN] | 75.7% | 65.1% | 33.6% | 76.4% | Activity [6]: 64.5%; Activity [7]: 83.3%; Activity [8]: 90.2% |
| CC(=O)Oc1cc(OC(C)=O)c2c(=O)c(OC(C)=O)c(-c3ccc(O[C@@H]4O[C@H](CO[C@@H]5O[C@@H](C)[C@H](OC(C)=O)[C@@H](OC(C)=O)[C@H]5O[C@@H]5O[C@@H](C)[C@H](OC(C)=O)[C@@H](OC(C)=O)[C@H]5OC(C)=O)[C@H](OC(C)=O)[C@H](OC(C)=O)[C@H]4OC(C)=O)cc3)oc2c1 [RHAMNUSTRIOSIDE UNDECAAACETATE] | 86.5% | – | 88.5% | 89.9% | – |
| CC(=O)Oc1cc(OC(C)=O)c2c(c1)C(=O)c1cc(C)cc(OC(C)=O)c1C2=O [EMODIN TRIACETATE] | 89.6% | 72.2% | 82.5% | 84.5% | – |
| COc1cc(OC(C)=O)c2c(=O)c(OC(C)=O)c(-c3ccc(OC(C)=O)c(OC)c3)oc2c1 [RHAMNAZIN TRIACETATE] | 14.3% | – | 10% | 84.5% | Activity [5]: Dose-dependent effect |
| Cc1cc(O)c2c(c1)C(=O)c1cccc(O)c1C2=O [CHRYSOPHANOL] | – | – | – | – | Activity [6]: 90.6%; Activity [7]: 85.4%; Activity [9]: 82.6%; Activity [10]: 88.3% |
| O=c1c(O)c(-c2ccc(O)c(O)c2)oc2cc(O)cc(O)c12 [QUERCETIN] | – | – | – | – | Activity [11]: 15%; Activity [12]: 0%; Activity [13]: 105%; Contraction as % of control [14]: 27%; Contraction as % of control [15]: 13.9%; Activity [16]: 44.9%; Activity [17]: 29.1%; Activity [18]: 101.9%; Contraction (% of control) [19]: 0% |
| O=c1c(O[C@@H]2O[C@H](CO[C@@H]3OC[C@H](O)[C@H](O)[C@H]3O)[C@H](O)[C@H](O)[C@H]2O)c(-c2ccc(O)c(O)c2)oc2cc(O)cc(O)c12 | – | – | – | – | Contraction as % of control [14]: 100%; Contraction as % of control [15]: 100%; Contraction (% of control) [19]: 108.4% |
| COc1cc(OC(C)=O)c2c(=O)c(O[C@@H]3O[C@H](CO[C@@H]4O[C@@H](C)[C@H](O[C@@H]5O[C@@H](C)[C@H](OC(C)=O)[C@@H](OC(C)=O)[C@H]5OC(C)=O)[C@@H](OC(C)=O)[C@H]4OC(C)=O)[C@H](OC(C)=O)[C@H](OC(C)=O)[C@H]3OC(C)=O)c(-c3ccc(OC(C)=O)c(OC)c3)oc2c1 | 87.8% | – | 88.8% | 90.8% | – |
| COc1cc(O)c2c(c1)C(=O)c1cc(C)cc(O)c1C2=O [PHYSCION] | – | – | – | – | Activity [20]: 86.8%; Activity [21]: 78.9%; Activity [8]: 89.6%; Activity [22]: 80.7% |
| CC(=O)Oc1cc(OC(C)=O)c2c(=O)c(O[C@@H]3O[C@H](CO[C@@H]4OC[C@H](OC(C)=O)[C@H](OC(C)=O)[C@H]4OC(C)=O)[C@H](OC(C)=O)[C@H](OC(C)=O)[C@H]3OC(C)=O)c(-c3ccc(OC(C)=O)c(OC(C)=O)c3)oc2c1 | 38.5% | – | 78.3% | 87.7% | – |
| CC(=O)Oc1cc(OC(C)=O)c2c(=O)c(OC(C)=O)c(-c3ccc(OC(C)=O)c(OC(C)=O)c3)oc2c1 | 17.4% | – | 2.4% | 89.2% | – |
| O=c1c(O[C@@H]2O[C@H](CO)[C@H](O)[C@H](O)[C@H]2O)c(-c2ccc(O)c(O)c2)oc2cc(O)cc(O)c12 [HYPEROSIDE] | 87.3% | 71.4% | 92.2% | 93.8% | Contraction as % of control [14]: 100%; Contraction as % of control [15]: 120.9%; Contraction (% of control) [19]: 98.8% |
| C[C@@H]1O[C@@H](OC[C@H]2O[C@@H](Oc3c(-c4ccc(O)c(O)c4)oc4cc(O)cc(O)c4c3=O)[C@H](O)[C@@H](O)[C@@H]2O)[C@H](O)[C@H](O)[C@H]1O [RUTIN] | 87% | 75% | 93.5% | 91.1% | Contraction as % of control [14]: 103.8%; Contraction as % of control [15]: 112.9%; Contraction (% of control) [19]: 120.6% |
| COc1cc(OC(C)=O)c2c(c1)C(=O)c1cc(C)cc(OC(C)=O)c1C2=O [PHYSCION DIACETATE] | – | – | – | – | Activity [20]: 89.4%; Activity [21]: 76.5%; Activity [8]: 90.3%; Activity [22]: 93.9% |
